Consider 10 molecules from ChEMBL document CHEMBL2407009, “Rotenoids from Boerhaavia diffusa as potential anti-inflammatory agents” (J Nat Prod, 2013).

Experiment [1] concerns the target T1, Prostaglandin G/H synthase 1 (Ovis aries, UniProt P05979).
T1 sequence (P05979 whole entry): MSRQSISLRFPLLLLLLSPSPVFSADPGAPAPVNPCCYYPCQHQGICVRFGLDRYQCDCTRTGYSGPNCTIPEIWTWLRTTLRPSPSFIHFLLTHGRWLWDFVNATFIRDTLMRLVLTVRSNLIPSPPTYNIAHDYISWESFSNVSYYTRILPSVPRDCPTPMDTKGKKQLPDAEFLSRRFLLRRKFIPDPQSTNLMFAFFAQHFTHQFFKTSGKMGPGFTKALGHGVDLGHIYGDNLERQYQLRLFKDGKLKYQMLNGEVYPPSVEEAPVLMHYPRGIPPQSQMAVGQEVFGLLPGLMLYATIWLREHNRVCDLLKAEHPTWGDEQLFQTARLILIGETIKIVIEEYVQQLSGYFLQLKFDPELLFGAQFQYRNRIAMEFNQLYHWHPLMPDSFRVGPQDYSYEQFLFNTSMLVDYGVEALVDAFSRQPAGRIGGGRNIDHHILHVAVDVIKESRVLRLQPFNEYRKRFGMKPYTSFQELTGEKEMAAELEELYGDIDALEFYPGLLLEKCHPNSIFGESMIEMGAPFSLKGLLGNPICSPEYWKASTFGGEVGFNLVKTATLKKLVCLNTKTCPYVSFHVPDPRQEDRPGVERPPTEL
Kind of experiment: Inhibition of ovine COX1 assessed as PGF2alpha production by reduction of PGH2 with stannous chloride by enzyme immunoassay. Summed up: (§1)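 Ovine COX-1 or COX-2 from screening kit used per manufacturer; arachidonic acid substrate, PGH2 reduced by SnCl2 to PGF2α and read by enzyme immunoassay. DMSO stock solutions. Percent inhibition relative to control incubations; IC50 obtained from concentration−inhibition response curves. Means ± SEM, n = 2−3.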

The species named for experiment [2] is Ovis aries. The experiment in a line: Selectivity ratio of IC50 for ovine COX1 to IC50 for ovine COX2. Summed up:
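Ratio of COX-1 IC50 to COX-2 IC50. Both IC50s come from concentration−inhibition curves in the ovine enzyme kit assay, with PGF2α (from SnCl2 reduction of PGH2) measured by enzyme immunoassay.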

Experiment [3] has as its target T2, Prostaglandin G/H synthase 2 (Ovis aries, UniProt P79208).
T2 sequence (P79208 whole entry): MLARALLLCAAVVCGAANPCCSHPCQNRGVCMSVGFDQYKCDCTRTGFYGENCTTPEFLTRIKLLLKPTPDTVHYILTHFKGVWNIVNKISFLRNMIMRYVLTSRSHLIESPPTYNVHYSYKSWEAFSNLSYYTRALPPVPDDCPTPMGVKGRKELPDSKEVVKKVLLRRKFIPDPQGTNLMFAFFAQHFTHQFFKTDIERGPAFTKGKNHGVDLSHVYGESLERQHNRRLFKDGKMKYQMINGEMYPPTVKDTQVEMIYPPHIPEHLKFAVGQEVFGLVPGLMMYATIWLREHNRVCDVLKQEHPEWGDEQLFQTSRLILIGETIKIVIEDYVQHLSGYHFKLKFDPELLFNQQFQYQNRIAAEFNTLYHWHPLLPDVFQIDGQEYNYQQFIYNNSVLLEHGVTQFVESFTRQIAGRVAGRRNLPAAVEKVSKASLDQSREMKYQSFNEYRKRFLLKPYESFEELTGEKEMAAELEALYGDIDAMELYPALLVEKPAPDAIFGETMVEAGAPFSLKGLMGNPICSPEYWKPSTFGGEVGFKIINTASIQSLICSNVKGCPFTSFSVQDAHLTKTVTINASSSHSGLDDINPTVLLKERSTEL
Kind of experiment: Inhibition of ovine COX2 assessed as PGF2alpha production by reduction of PGH2 with stannous chloride by enzyme immunoassay. Summed up: as §1

Experiment [4] deals with T3, Prostaglandin G/H synthase 1 (Ovis aries) (UniProt P05979).
T3 sequence (whole entry): T1 sequence (P05979 whole entry)
Kind of experiment: Inhibition of ovine COX1 assessed as PGF2alpha production by reduction of PGH2 with stannous chloride at 40 uM by enzyme immunoassay relative to control. Summed up: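 Ovine COX inhibitor screening kit run per manufacturer. Enzyme converts arachidonic acid to PGH2, which SnCl2 reduces to PGF2α, quantified by enzyme immunoassay. DMSO stocks; final test concentration 40 μM. Percent inhibition calculated against control incubations. Means ± SEM, n = 2−3.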

Experiment [5] relates to Rattus norvegicus. The experiment in a line: Antiinflammatory activity in Sprague-Dawley rat assessed as inhibition of carrageenan-induced paw edema at 50 mg/kg, po administered 1 hr before carrageenan challenge measured after 5 hrs relative to control. The experiment is classed as functional. Summed up:
(§2)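 Female Sprague-Dawley rats (160−180 g), fasted overnight, six per group. Samples suspended in freshly prepared 0.5% hydroxypropyl methyl cellulose, given orally; control group received vehicle (normal saline). 1 h after dosing, 100 μL of 1% carrageenan in saline injected subcutaneously into left hind paw. Paw volume read by plethysmometer before and at 3 and 5 h; edema = final minus basal volume. Mean ± SEM, one-way ANOVA with Dunnett's test versus control.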

For experiment [6], the system named is Rattus norvegicus. The experiment in a line: Antiinflammatory activity in Sprague-Dawley rat assessed as inhibition of carrageenan-induced paw edema at 50 mg/kg, po administered 1 hr before carrageenan challenge measured after 3 hrs relative to control. The experiment is classed as functional. Summed up: as §2
In experiment [7] the test system is Rattus norvegicus. Kind of experiment: Antiinflammatory activity in Sprague-Dawley rat assessed as inhibition of carrageenan-induced paw edema at 100 mg/kg, po administered 1 hr before carrageenan challenge measured after 5 hrs relative to control. It is filed as functional. Put shortly: as §2
For orientation: In the carrageenan paw model, swelling and tenderness develop within hours.

Experiment [8] relates to Rattus norvegicus. The experiment in a line: Antiinflammatory activity in Sprague-Dawley rat assessed as inhibition of carrageenan-induced paw edema at 100 mg/kg, po administered 1 hr before carrageenan challenge measured after 3 hrs relative to control. The experiment is classed as functional. Summed up:
as §2

The IC50 is the point on the concentration scale where inhibition reaches its midpoint. For `COC1Oc2ccccc2-c2c1oc1cc(O)c(C)c(O)c1c2=O` (centres undefined) [BOERAVINONE A], in experiment [1], the 50% inhibitory concentration (IC50) was found to be 32.9 µM.

Regarding `COc1c(O)c(C)c(O)c2c(=O)c3c(oc12)C(O)Oc1ccccc1-3` (racemic), the IC50 in experiment [1] worked out at 25.9 µM.

Turning to `COc1c(O)c(C)c(O)c2c(=O)c3c(oc12)C(OC)Oc1ccccc1-3` (racemic), the Ratio IC50 in experiment [2] was determined as 1.09. Also, the IC50 in experiment [3] was 31.4 µM; in experiment [1], 33.1 µM.

For the molecule `O=c1c2c(oc3cc(O)cc(O)c13)C(O)Oc1cc(O)ccc1-2` (racemic), in experiment [2], the Ratio IC50 stood at 0.79. Besides, the figures for the half-maximal inhibitory concentration (IC50) in experiment [3] and in experiment [1] were 25.5 µM and 21.7 µM, respectively.

In general, inhibition refers to the percentage by which the read-out fell short of the control. With `COc1cc(O)c2c(c1)O[C@@H]1COc3c(O)cccc3[C@@]1(O)C2=O` (relative stereo), in experiment [4], the inhibition was 47.2%.

One may read the inhibition in vivo as the percentage by which the read-out fell short of the control. For the molecule `Cc1c(O)cc2oc3c(c(=O)c2c1O)-c1ccccc1OC3O` (centres undefined) [BOERAVINONE B], the inhibition in vivo at 50 mg/kg stood at 56.7% in experiment [5] and 48.3% in experiment [6]. Also, the IC50 in experiment [1] was found to be 25 µM.

With `COC1Oc2ccccc2-c2c1oc1cc(O)cc(O)c1c2=O` (racemic), the inhibition in experiment [4] was 59.4%.

Consider `Cc1c(O)cc2oc3c(c(=O)c2c1O)-c1ccc(O)cc1OC3O` (centres undefined) [BOERAVINONE E], for which the IC50 in experiment [1] was found to be 23.9 µM.

Consider `CC(C)Cc1ccc(C(C)C(=O)O)cc1` (centres undefined) [IBUPROFEN], for which the inhibition in vivo at 100 mg/kg in experiment [7] was 50.4%; in experiment [8], 42.7%. Further, the inhibition in vivo at 50 mg/kg in experiment [5] was determined as 43.5%; in experiment [6], 35.8%.

With `COc1cc(O)c2c(=O)c3c(oc2c1)C(O)Oc1c(O)cccc1-3` (racemic), the inhibition in experiment [4] is 59.9%.
